The values that follow come from ChEMBL document CHEMBL1138024, “Aryl urea analogs with broad-spectrum antibacterial activity” (Bioorg Med Chem Lett, 2004).

Common to all, as to assay type: functional
Assay [1] concerns Staphylococcus aureus. As to the kind of experiment: In vitro antibacterial activity against Staphylococcus aureus; value ranges from 50-100 uM.
The test system of assay [2] is Staphylococcus aureus. As to the kind of experiment: In vitro antibacterial activity against Staphylococcus aureus; value ranges from 12-25 uM.
The test system of assay [3] is Staphylococcus aureus. As to the kind of experiment: In vitro antibacterial activity against Staphylococcus aureus; value ranges from 25-50 uM.
Assay [4] relates to Staphylococcus aureus. Description: In vitro antibacterial activity against Staphylococcus aureus; value ranges from 6-12 uM.
Assay [5] relates to Streptococcus pyogenes. Description: Minimum inhibitory concentration against Streptococcus pyogenes ATCC 49399; value ranges from 6-12 uM.
The subject of assay [6] is Staphylococcus aureus. Description: Minimum inhibitory concentration against Staphylococcus aureus ATCC 13709; value ranges from 3-6 uM.
The subject of assay [7] is Pseudomonas aeruginosa. Description: Minimum inhibitory concentration against Pseudomonas aeruginosa ATCC 25416.
The test system of assay [8] is Enterococcus faecium. As to the kind of experiment: Minimum inhibitory concentration against Enterococcus faecium ATCC 6569.
Assay [9] has as its system Enterococcus faecalis. Description: Minimum inhibitory concentration against Enterococcus faecalis ATCC 29212; value ranges from 6-12 uM.
For assay [10], the system named is Staphylococcus aureus. As to the kind of experiment: Minimum inhibitory concentration against Staphylococcus aureus ATCC 13709 (+4% BSA); value ranges from 25-50 uM. An outline of the steps: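 Same microdilution MIC against S. aureus ATCC 13709, but with 4% bovine serum albumin in the wells. Compound in 0.5% DMSO in water, inoculum about 10³–10⁴ CFU/well, duplicates. Growth was read as A595 after 20–24 h at 37°C against a compound-free control. MIC is reported as the range between full inhibition and viable growth.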

Assay [11] deals with Escherichia coli. Description: Minimum inhibitory concentration against Escherichia coli ATCC 25922; value ranges from 12-25 uM.
Assay [12] deals with Proteus vulgaris. Description: Minimum inhibitory concentration against Proteus vulgaris ATCC 8427; value ranges from 12-25 uM.
The test system of assay [13] is Staphylococcus aureus. Description: In vitro antibacterial activity against Staphylococcus aureus; value ranges from 3-6 uM.
Assay [14] deals with Klebsiella pneumoniae. Description: Minimum inhibitory concentration against Klebsiella pneumoniae ATCC 13383; value ranges from 6-12 uM.
The subject of assay [15] is Staphylococcus aureus. As to the kind of experiment: In vitro antibacterial activity against Staphylococcus aureus.

One may read the MIC as the lowest concentration found to suppress growth. A low value points to a more susceptible organism.

Converted amounts (≈) assume the structure as drawn.

In the case of `O=C(NCCCNCc1cc(C(F)(F)F)cc(C(F)(F)F)c1)Nc1ccc(C(F)(F)F)cc1`, the MIC in assay [1] was determined as 100 µM (≈ 48.7 µg/mL).

As to `CN(C)c1ccc(CNCCCNC(=O)Nc2ccc(C(F)(F)F)cc2)cc1`, in assay [2], the MIC was 25 µM (≈ 9.86 µg/mL).

The compound `COc1cc(CNCCCNC(=O)Nc2ccc(C(F)(F)F)cc2)cc(OC)c1` had an MIC in assay [1] of 100 µM (≈ 41.1 µg/mL).

In assay [2], `Fc1cccc(N/C(S)=N/CCCNCc2cc(Br)cc(Br)c2)c1` came in with an MIC of 25 µM (≈ 11.9 µg/mL).

With `COc1ccc(N/C(S)=N/CCCNCc2cc(Br)cc(Br)c2)cc1`, in assay [3], the MIC came to 50 µM (≈ 24.4 µg/mL).

With `O=C(NCCCNCc1cc(F)cc(F)c1)Nc1ccc(C(F)(F)F)cc1`, the MIC in [1] was determined as 100 µM (≈ 38.7 µg/mL).

The compound `Fc1ccccc1/N=C(\S)NCCCNCc1cc(Br)cc(Br)c1` displayed an MIC in assay [3] of 50 µM (≈ 23.8 µg/mL).

In assay [4], `O=C(NCCCNCc1cc(Cl)cc(Cl)c1)Nc1ccc(C(F)(F)F)cc1` gave an MIC of 12 µM (≈ 5.04 µg/mL).

Turning to `O=C(NCCCNCc1cc(Br)cc(Br)c1)Nc1ccc(C(F)(F)F)cc1`, the MIC was 12 µM (≈ 6.11 µg/mL) in [5]; 6 µM (≈ 3.05 µg/mL) in [6]; above 100 µM in [7]; above 100 µM in assay [8]; 12 µM (≈ 6.11 µg/mL) in [9]; 50 µM (≈ 25.5 µg/mL) in [10]. The MIC in [11] came to 25 µM (≈ 12.7 µg/mL); in [12], 25 µM (≈ 12.7 µg/mL); in [13], 6 µM (≈ 3.05 µg/mL); in [14] it was 12 µM (≈ 6.11 µg/mL).

For the compound `COc1ccccc1-c1ccc(CNCCCNC(=O)Nc2ccc(C(F)(F)F)cc2)cc1`, the lowest concentration to inhibit growth in assay [4] (MIC) was 12 µM (≈ 5.49 µg/mL).

With `S=C(NCCCNCc1cc(Br)cc(Br)c1)Nc1ccc(I)cc1`, 25 µM (≈ 14.6 µg/mL) was the least that counted as inhibitory in assay [2] (MIC).

`FC(F)(F)c1ccc(N/C(S)=N/CCCNCc2cc(Br)cc(Br)c2)cc1` came in with an MIC in [4] of 12 µM (≈ 6.3 µg/mL).

Turning to `O=C(NCCCNCc1cc(Br)cc(Br)c1)Nc1cccc(C(F)(F)F)c1`, it took 12 µM (≈ 6.11 µg/mL) to inhibit growth in assay [4] (MIC).

In turn, `S=C(NCCCNCc1cc(Br)cc(Br)c1)Nc1ccc(Cl)cc1` came in with an MIC in [4] of 12 µM (≈ 5.9 µg/mL).

Compound `S=C(NCCCNCc1cc(Br)cc(Br)c1)Nc1ccc(Cl)c(Cl)c1` yielded an MIC in [13] of 6 µM (≈ 3.16 µg/mL).

With `O=C(NCCCNCc1cc(Br)cc(Br)c1)Nc1ccc(OC(F)(F)F)cc1`, the lowest concentration to inhibit growth in [4] (MIC) was 12 µM (≈ 6.3 µg/mL).

In assay [15], `COc1ccccc1/N=C(\S)NCCCNCc1cc(Br)cc(Br)c1` registered an MIC above 100 µM.

Consider `Fc1ccc(N/C(S)=N/CCCNCc2cc(Br)cc(Br)c2)cc1`, for which, in assay [2], 25 µM (≈ 11.9 µg/mL) was the least that counted as inhibitory (MIC).

Regarding `O=C(NCCCNCc1cc(Br)cc(Br)c1)Nc1ccc(Cl)cc1`, the MIC in assay [4] amounted to 12 µM (≈ 5.71 µg/mL).

For `O=C(NCCCNCc1ccccc1OC(F)(F)F)Nc1ccc(C(F)(F)F)cc1`, the lowest concentration to inhibit growth in assay [2] (MIC) was 25 µM (≈ 10.9 µg/mL).

The compound `COc1cccc(N/C(S)=N/CCCNCc2cc(Br)cc(Br)c2)c1` returned an MIC in assay [3] of 50 µM (≈ 24.4 µg/mL).

Take `O=C(NCCCNCCCOc1ccc(Br)cc1Br)Nc1ccc(C(F)(F)F)cc1`: in assay [13], it took 6 µM (≈ 3.32 µg/mL) to inhibit growth (MIC).
